Columns and labels:
[1] = biological target: Activin receptor type-1 (Homo sapiens, UniProt Q04771); experiment: Inhibition of human ALK2 (147 to end residues) using casein as substrate incubated for 40 mins in presence of [gamma-33ATP] by scintillation counting based radiometry assay
In short: (§1)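 Eurofins radiometric enzymatic assay with ATP at Km for each kinase. IC50 was derived from a 9-point dose–response curve run in duplicate.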

[2] = biological target: T1, Serine/threonine-protein kinase 17B (Homo sapiens) (UniProt O94768); experiment: Inhibition of full length recombinant human DRAK2 using KKRPQRRYSNVF as substrate at 1 uM incubated for 120 mins in presence of [gamma-33P-ATP] by radiometric scintillation assay relative to control
T1 sequence (whole entry): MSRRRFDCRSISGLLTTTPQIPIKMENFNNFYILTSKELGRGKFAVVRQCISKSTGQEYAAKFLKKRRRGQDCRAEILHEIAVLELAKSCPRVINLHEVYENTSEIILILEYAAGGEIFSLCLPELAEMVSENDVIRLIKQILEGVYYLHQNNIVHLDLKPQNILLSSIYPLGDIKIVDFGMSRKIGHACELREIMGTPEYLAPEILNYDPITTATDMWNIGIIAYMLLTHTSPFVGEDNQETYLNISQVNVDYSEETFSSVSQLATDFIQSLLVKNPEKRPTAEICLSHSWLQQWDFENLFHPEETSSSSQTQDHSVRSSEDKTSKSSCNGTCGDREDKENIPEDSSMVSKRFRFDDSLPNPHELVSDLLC
In short: (§2)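 Eurofins radiometric kinase assay with ATP at Km for each kinase. Compound was tested at a single 1 μM concentration in duplicate, and the result is reported as percent of control.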

[3] = biological target: Serine/threonine-protein kinase SIK2 (Homo sapiens, UniProt Q9H0K1); experiment: Inhibition of recombinant human SIK2 (1 to 276 residues) using KKKVSRSGLYRSPSMPENLNRPR as substrate measured after 40 mins in presence of [gamma33P]ATP by radiometric scintillation counting method
Chain of Serine/threonine-protein kinase SIK2 (Q9H0K1 whole entry, the tested form may be a part): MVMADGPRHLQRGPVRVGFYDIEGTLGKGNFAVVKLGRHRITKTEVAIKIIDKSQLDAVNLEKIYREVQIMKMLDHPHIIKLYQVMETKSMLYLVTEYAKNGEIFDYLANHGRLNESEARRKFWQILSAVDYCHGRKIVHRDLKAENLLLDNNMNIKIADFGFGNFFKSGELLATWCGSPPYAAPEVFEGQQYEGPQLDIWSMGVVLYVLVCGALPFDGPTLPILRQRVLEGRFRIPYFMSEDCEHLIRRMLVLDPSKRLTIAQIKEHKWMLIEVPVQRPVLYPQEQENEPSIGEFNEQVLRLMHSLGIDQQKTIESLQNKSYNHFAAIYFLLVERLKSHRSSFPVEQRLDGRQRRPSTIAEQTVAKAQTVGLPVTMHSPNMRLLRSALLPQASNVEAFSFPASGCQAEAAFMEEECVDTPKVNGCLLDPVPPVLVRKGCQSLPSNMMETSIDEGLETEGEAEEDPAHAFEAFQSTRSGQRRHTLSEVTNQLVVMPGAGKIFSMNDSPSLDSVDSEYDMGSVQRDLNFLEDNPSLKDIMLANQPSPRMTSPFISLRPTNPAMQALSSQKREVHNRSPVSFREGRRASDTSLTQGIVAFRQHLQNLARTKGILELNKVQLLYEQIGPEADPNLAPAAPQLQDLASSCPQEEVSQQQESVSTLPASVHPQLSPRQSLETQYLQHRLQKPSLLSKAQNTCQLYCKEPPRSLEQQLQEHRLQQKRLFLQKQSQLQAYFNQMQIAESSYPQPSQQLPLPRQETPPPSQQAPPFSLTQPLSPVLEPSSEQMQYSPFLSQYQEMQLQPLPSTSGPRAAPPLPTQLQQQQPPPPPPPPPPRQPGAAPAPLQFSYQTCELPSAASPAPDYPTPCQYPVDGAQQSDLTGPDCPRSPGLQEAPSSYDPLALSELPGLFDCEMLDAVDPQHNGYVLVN
In short: (§3)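 Eurofins radiometric kinase assay run at ATP equal to Km for each kinase. 9-point dose–response in duplicate gives the IC50.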

[4] = biological target: T2, Serine/threonine-protein kinase 17A (Homo sapiens) (UniProt Q9UEE5); experiment: Inhibition of full length recombinant human DRAK1 using KKLNRTLSFAEPG as substrate at 1 uM incubated for 40 mins in presence of [gamma-33P-ATP] by radiometric scintillation assay relative to control; in short: as §2
T2 sequence (whole entry): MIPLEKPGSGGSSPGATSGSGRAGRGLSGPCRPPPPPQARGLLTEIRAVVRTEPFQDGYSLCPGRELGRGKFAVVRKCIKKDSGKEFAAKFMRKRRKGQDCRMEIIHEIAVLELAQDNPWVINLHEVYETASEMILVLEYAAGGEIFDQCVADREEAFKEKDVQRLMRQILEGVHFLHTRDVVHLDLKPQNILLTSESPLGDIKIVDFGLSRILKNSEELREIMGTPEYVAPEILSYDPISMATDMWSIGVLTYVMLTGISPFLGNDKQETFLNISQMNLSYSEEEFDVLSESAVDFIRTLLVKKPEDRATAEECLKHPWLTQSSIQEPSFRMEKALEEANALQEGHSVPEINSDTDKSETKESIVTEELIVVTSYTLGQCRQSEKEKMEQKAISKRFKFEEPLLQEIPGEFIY

[5] = biological target: Serine/threonine-protein kinase PRP4 homolog (Homo sapiens, UniProt Q13523); experiment: Inhibition of recombinant human PRP4 (663 to end residues) using casein as substrate incubated for 120 mins in presence of [gamma-33P-ATP] by radiometric scintillation assay; in short: as §1
Chain of Serine/threonine-protein kinase PRP4 homolog (Q13523 whole entry): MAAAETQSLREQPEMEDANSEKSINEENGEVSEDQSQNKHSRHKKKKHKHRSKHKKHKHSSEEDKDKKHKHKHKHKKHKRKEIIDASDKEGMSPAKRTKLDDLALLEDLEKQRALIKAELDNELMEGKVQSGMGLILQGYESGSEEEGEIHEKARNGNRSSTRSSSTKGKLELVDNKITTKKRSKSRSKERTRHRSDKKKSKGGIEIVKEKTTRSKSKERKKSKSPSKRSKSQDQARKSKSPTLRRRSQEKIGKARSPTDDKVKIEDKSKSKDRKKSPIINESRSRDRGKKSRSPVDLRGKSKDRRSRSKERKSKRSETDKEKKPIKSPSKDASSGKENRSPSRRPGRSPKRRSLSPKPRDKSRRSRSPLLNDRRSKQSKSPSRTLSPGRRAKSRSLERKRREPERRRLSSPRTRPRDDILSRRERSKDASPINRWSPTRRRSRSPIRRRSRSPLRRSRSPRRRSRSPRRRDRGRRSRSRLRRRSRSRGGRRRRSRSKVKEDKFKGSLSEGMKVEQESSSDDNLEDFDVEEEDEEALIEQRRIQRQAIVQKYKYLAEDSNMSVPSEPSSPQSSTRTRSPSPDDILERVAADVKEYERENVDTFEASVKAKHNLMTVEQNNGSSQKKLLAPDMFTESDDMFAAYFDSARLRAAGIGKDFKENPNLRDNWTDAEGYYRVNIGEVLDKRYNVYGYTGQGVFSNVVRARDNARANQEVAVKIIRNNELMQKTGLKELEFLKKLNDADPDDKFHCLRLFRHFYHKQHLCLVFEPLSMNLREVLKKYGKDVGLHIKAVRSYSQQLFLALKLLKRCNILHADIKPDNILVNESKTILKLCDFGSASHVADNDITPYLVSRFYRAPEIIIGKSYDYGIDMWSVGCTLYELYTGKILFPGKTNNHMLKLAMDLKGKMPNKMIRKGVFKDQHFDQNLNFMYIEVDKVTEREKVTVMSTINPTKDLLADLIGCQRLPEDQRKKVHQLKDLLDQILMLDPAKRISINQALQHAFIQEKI

[6] = biological target: BMP-2-inducible protein kinase (Homo sapiens, UniProt Q9NSY1); experiment: Inhibition of 1recombinant human BMP2K using myelin basic protein as substrate incubated for 120 mins in presence of [gamma-33P-ATP] by radiometric scintillation assay
Chain of BMP-2-inducible protein kinase (Q9NSY1 whole entry, looked up): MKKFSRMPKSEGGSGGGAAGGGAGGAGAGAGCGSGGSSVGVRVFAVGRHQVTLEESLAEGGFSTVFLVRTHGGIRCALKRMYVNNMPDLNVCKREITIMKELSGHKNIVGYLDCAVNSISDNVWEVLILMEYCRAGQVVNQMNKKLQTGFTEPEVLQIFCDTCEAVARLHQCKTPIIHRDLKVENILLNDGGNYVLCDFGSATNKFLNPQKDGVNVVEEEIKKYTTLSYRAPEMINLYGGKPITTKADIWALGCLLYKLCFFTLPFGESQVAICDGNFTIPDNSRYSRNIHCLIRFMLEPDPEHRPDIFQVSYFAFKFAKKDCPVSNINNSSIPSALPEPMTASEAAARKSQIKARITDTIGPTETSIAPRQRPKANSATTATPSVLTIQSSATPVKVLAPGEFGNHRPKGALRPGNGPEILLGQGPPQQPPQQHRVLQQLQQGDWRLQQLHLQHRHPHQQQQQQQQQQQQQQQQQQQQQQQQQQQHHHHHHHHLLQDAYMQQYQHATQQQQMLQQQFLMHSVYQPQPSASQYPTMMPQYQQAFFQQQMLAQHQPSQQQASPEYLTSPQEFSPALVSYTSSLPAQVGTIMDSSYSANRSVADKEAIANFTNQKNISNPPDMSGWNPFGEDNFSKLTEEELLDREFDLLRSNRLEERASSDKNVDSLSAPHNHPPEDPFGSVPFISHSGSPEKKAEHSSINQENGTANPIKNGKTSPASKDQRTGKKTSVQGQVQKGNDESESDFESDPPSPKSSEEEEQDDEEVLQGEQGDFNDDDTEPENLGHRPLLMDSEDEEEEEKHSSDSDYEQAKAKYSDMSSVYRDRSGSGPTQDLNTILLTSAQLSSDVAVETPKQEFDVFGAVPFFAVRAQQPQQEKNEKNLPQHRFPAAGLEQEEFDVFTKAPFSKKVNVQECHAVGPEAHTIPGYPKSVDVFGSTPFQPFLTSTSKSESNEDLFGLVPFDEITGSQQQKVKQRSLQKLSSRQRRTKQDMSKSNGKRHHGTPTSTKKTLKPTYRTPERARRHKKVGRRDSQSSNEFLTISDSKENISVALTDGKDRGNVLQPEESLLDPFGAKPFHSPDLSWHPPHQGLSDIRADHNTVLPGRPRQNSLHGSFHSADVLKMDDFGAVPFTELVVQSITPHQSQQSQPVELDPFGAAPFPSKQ

[7] = biological target: MAP kinase-interacting serine/threonine-protein kinase 2 (Homo sapiens, UniProt Q9HBH9); experiment: Inhibition of full length recombinant human MKNK2 using myelin basic protein as substrate incubated for 40 mins in presence of [gamma-33P-ATP] by radiometric scintillation assay; in short: as §3
Chain of MAP kinase-interacting serine/threonine-protein kinase 2 (Q9HBH9 whole entry): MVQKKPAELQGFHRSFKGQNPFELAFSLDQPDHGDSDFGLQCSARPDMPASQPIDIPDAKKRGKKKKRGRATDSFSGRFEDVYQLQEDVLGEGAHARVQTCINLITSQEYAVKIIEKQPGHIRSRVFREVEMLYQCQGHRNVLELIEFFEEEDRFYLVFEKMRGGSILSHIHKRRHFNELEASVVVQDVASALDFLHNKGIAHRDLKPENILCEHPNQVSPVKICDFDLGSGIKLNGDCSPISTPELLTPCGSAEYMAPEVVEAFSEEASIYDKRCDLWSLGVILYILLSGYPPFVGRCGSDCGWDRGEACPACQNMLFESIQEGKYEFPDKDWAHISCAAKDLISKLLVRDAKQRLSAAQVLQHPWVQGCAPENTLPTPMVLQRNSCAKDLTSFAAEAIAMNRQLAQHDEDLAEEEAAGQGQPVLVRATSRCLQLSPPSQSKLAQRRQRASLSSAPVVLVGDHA

Chain of Activin receptor type-1 (Q04771 whole entry): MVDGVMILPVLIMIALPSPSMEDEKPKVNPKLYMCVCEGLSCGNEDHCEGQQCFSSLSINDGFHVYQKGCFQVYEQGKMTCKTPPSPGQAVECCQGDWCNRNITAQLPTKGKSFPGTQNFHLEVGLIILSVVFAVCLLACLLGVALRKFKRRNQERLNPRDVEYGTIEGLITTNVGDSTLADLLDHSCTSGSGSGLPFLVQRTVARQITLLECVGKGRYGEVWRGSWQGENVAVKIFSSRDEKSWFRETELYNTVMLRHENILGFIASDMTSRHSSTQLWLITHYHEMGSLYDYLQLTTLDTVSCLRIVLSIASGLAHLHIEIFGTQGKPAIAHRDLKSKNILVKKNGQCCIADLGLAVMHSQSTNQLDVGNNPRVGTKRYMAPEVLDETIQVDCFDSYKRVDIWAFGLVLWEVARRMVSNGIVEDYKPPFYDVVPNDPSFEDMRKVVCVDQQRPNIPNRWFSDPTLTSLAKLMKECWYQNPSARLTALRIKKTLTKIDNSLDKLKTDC

Question: Which results are given for `c1cc(CN2CCOCC2)cc(Nc2nccc(NCCc3cnc[nH]3)n2)c1`?
Answer: IC50 [1]: 537 nM; % control [2]: 65%; IC50 [3]: 185 nM; % control [4]: 78%

Question: With `NS(=O)(=O)c1ccc(CNc2nc(Nc3cccc(CN4CCOCC4)c3)ncc2Br)cc1` as the compound, how does the IC50 [5] read?
Answer: > 10000 nM

Question: What does the source list for `NS(=O)(=O)c1ccc(CNc2nc(Nc3cccc(NC(=O)N4CCCC4)c3)ncc2Br)cc1`?
Answer: IC50 [6]: 488 nM; IC50 [7]: 1010 nM

Source: ChEMBL document CHEMBL5046221, “Identification of Pyrimidine-Based Lead Compounds for Understudied Kinases Implicated in Driving Neurodegeneration” (J Med Chem, 2022)
